Compound activity: PubChem BioAssay, several laboratories
Most compounds without a hit are left out; they make up all but 5.4% or so of the library.
SKKanGAS inh: SKKanGAS growth inhibition | S. pyogenes SKKanGAS, kanamycin growth, BacTiter-Glo, 6 h | inhibition, % at 7.5 µM | 300,000 compounds, 1.3% hits | AID 1662;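 active = mean replicate score, as percent of positive control median, at least 50; inconclusive = mean below 50 but one replicate at or above 50; inactive = mean and every replicate below 50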;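 also: strain carries kanamycin resistance gene driven by streptokinase promoter and grows in 40 µg/ml kanamycin; loss of luminescence reflects streptokinase promoter inhibition or plain growth inhibition; 0% = median of DMSO wells and 100% = positive control at its reference dose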
aSyn UTR inh: MLPCN primary screen, SNCA 5' untranslated region | alpha-synuclein 5'UTR reporter, inhibitor activity | inhibition, % (tested at 7.5 µM) | 300,000 compounds, 0.82% hits | AID 1813; in the data active = inhibition above about 60%; inconclusive = no clear call, values can overlap the other calls;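 also: H4 neuroglioblastoma cells stably carrying SNCA 5'UTR luciferase fusion; 0% = DMSO wells and 100% = positive control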
CSC inhib: cancer stem cell inhibition; cancer stem cell-like cells viability, luminescence; inhibition, % at 7.5 µM; 300,000 compounds, 1.1% hits; in the data active = inhibition above about 75%; inconclusive = no clear call, values can overlap the other calls; tested in HMLE shEcad cells
Mdm2 MdmX PPI: disrupts the human Mdm2-MdmX interaction. O15151+Q00987. SaOS-2 split-luciferase Mdm2/MdmX complementation, luminescence. inhibition, % at 8 µM. 330,000 compounds, 3% hits. AID 485346;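 active = inhibition of at least 50% at 8 µM in the primary screen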
Target sequence (O15151 whole entry, looked up): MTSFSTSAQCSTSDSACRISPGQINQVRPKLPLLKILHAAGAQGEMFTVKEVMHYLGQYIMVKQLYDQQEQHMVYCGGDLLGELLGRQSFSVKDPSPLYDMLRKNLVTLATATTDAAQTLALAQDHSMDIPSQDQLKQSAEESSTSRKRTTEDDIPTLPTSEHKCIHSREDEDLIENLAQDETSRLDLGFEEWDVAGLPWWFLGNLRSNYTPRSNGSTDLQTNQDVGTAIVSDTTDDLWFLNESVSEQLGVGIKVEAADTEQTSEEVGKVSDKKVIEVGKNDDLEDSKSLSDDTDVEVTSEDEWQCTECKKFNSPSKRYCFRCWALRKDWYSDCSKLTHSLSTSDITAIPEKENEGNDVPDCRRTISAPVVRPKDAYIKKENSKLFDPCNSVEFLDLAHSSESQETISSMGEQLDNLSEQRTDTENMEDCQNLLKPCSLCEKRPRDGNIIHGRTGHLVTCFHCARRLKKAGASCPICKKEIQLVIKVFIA
Target sequence (Q00987 whole entry, looked up): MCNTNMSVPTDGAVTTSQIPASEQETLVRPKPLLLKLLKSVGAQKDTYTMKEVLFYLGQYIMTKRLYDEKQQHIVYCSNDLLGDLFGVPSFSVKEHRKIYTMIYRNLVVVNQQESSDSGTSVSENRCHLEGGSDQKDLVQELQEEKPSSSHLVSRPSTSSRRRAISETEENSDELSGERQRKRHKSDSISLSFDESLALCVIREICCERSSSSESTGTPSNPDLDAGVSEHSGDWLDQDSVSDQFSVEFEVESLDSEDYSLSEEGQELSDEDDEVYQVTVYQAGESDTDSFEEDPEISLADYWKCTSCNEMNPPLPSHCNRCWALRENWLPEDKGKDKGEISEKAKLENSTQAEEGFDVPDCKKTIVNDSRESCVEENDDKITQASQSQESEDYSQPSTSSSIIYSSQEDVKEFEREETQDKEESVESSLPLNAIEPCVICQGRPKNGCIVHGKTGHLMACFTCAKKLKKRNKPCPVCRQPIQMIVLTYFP
T cruzi repl: T. cruzi replication inhibition; T. cruzi beta-gal in NIH3T3, luminescence, 90 h; inhibition, % (concentration not given with the values); 300,000 compounds, 1.4% hits; AID 1885;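 active = mean inhibition across valid replicates above about 55%, limit read from the data; inconclusive = mean below that limit but half or more replicates reach it; inactive = mean below it, under half of replicates reach it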;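 also: signal also drops with host cell toxicity which is not excluded here; 0% = plate median of DMSO wells and 100% = zero luminescence signal; higher percent means less beta-gal luminescence so fewer parasites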
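System – NIH/3T3 host cells with β-galactosidase reporter T. cruzi · Doses – single 50 nL compound addition per well in DMSO · Reagent – 5000 T. cruzi trypomastigotes/well · Medium – Low-serum DMEM with 2% FBS · Timing – ≥90 h infection period, 3 h prior cell attachment · Evaluation – parasite load inhibition, % · Technique – GalScreen luminescence, 60 min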
Mdm2-MdmX conf: confirmation of human Mdm2/MdmX interaction inhibitors; shares compounds with Mdm2 MdmX PPI; AID 489028; 10,000 compounds, 55% hits; Mdm2-MdmX binding, luminescent assay; inhibition, % at 8 µM; in the data active = inhibition above about 40%
FLuc counter: counter-screen for Mdm2/MdmX inhibitors: full-length luciferase | shares compounds with Mdm2 MdmX PPI | inhibition, % at 8 µM | 6,200 compounds, 77% hits | SaOS-2 full-length luciferase counterscreen, luminescence;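 active = mean inhibition at 8 µM reaching about 37%, which flags the compound as non-specific, limit read from the data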;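 also: p53-null SaOS-2 cells with luciferase driven by a doxycycline-inducible promoter; compound on cells about two nights before reading with doxycycline added after day one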
* hit, by the source's call; ? = inconclusive; / = not tested or not shown.

SMILES	SKKanGAS inh	aSyn UTR inh	CSC inhib	Mdm2 MdmX PPI	T cruzi repl	Mdm2-MdmX conf	others
CCOc1ccc2nc(Cl)c(/C=C/C(=O)c3ccco3)cc2c1	16	-18	5	53*	-1	7
CCOC(=O)c1c(NC(=O)CN2C(=O)NC(C)(c3ccccc3)C2=O)sc(C)c1C (stereo not given)	15	35	56	71*	20	58*	FLuc counter=45*
C=CCC(Nc1ccccc1)C12C=CC(O1)C(C(=O)OC)=C2C(=O)OC (stereo not given)	-1	-36	64	89*	-1	46*	FLuc counter=31
COc1ccccc1OCC(=O)Nc1nc2c(s1)CCCC2	-6	-11	/	51*	14	59*	FLuc counter=83*
CC(=O)Nc1ccc(Cc2ccc3[nH]c(=O)cc(C)c3c2)cc1	-5	0	2	68*	-2	41*	FLuc counter=69*
O=c1cc(O)nc(SCc2ccccc2)n1-c1ccc(Cl)cc1	45	-1	-5	1	3	/
Cc1ccc(CN2CC(C(=O)N3CCN(S(=O)(=O)c4cccc(F)c4)CC3)CC2=O)cc1 (stereo not given)	-15	7	-9	-27	-6	/
Cc1nc(-c2ccc(F)cc2)c(CC(=O)N(C)CC(=O)Nc2ccc(F)cc2)s1	-10	3	-6	15	-8	/
COc1cnc(-c2ccccn2)nc1N(C)C	-5	99*	45	72*	48	79*	FLuc counter=42*
O=S(=O)(c1ccc(S(=O)(=O)N(Cc2ccccc2)Cc2ccco2)cc1)N1CCCC1	1	28	-4	20	10	/
Cc1c(Cl)c([N+](=O)[O-])nn1CCCC(=O)N1CCN(c2ccccc2)CC1	-3	22	/	16	31	/
CCOc1cc(/C=N/NC(=O)c2ccncc2)cc(Cl)c1OS(C)(=O)=O	-7	8	4	-10	-10	/
O=C1C(Nc2cccc(O)c2)=C(N2CCCCC2)C(=O)c2ccccc21	3	-14	/	32	-14	/
CCCCN(C(=O)CSc1cc(C)c2ccc(OC)cc2n1)c1c(N)n(Cc2ccccc2)c(=O)[nH]c1=O	0	-5	-21	23	2	/
N/C(=N\OC(=O)CC1CCCCC1)c1ccc(Cl)cc1	4	-53	-3	-9	4	/
CC1=C([N+](=O)[O-])C(c2ccc(Cl)cc2)NC(=O)N1 (stereo not given)	11	2	-14	18	4	/
COc1cc(CNCCc2ccc(S(N)(=O)=O)cc2)ccc1OCC(=O)N1CCCCC1	-5	-22	/	8	15	/
Cc1cccc(NS(=O)(=O)c2cn(C)c(=O)n(C)c2=O)c1C	-1	-8	-3	-33	-10	/
Cc1ccc2[nH]cc(C(=O)CN3CCN(C)CC3)c2c1	-3	11	/	14	40	/
N/C(=N\OC(=O)C(c1ccccc1)c1ccccc1)c1cccnc1	2	6	-12	52*	37	9
COc1ccc(COc2cc(-c3cccc(OC)c3)nc3ccc(NC(=O)c4ccccc4)cc23)cc1	22	-1	45	21	29	/
NC(=O)c1ccsc1NC(=O)c1ccc([N+](=O)[O-])o1	/	/	55	57*	/	24
Cc1ccc(OCC(=O)NCc2n[nH]c(=O)c3ccccc23)cc1	-8	17	/	6	5	/
CCc1cccc(OCC(=O)Nc2ccc(S(=O)(=O)Nc3onc(C)c3C)cc2)c1	12	0	-4	26	-2	/
CC(C)[C@H](NC(=O)c1ccco1)C(=O)OCC(=O)c1ccc(Br)s1	/	/	-8	-21	/	/
SMILES	SKKanGAS inh	aSyn UTR inh	CSC inhib	Mdm2 MdmX PPI	T cruzi repl	Mdm2-MdmX conf	others
Cc1ccc(NC(=O)Nc2nnc(Cc3ccc([N+](=O)[O-])cc3)s2)cc1C	-4	21	/	57*	15	36	FLuc counter=39*
COc1ccc(C(=O)Nn2c(SCC(=O)c3ccccc3)nc3ccccc3c2=O)cc1	16	30	5	54*	9	52*	FLuc counter=127*
COc1ccccc1/C=N/NC(=O)Cn1cnc([N+](=O)[O-])n1	11	-1	-16	10	-13	/
CCOc1ccc(-c2nnc(NC(=O)c3ccc(OCC(C)C)c(OC)c3)o2)cc1	115*	?	103*	57*	18	57*	FLuc counter=15
Cc1ccccc1-n1c(CSC(=N)N)nc2ccccc2c1=O	11	-38	-12	-31	15	/
Cc1ccc(OCC(O)CNC2CCCC2)cc1C (stereo not given)	2	-11	3	-3	15	/
COc1ccc(C(NC(C)=O)c2ccc3cccnc3c2O)c(OC)c1 (stereo not given)	12	83*	45	74*	53	71*	FLuc counter=31
CSc1cccc(NC(=S)N(CCCN2CCCC2)Cc2cccn2Cc2ccc(Cl)cc2)c1	-7	-12	33	73*	56*	44*	FLuc counter=63*
COc1cc(OC)cc(-c2nnc(NC(=O)CCS(=O)(=O)c3ccc(C)cc3)o2)c1	39	8	/	51*	-21	61*	FLuc counter=72*
CCOc1ccc(-n2c(SCC(=O)Nc3ccc(CC)cc3)nc3n[nH]c(C)c3c2=N)cc1	1	14	-11	42	5	/
COc1ccc(C(=O)OCC(=O)Nc2ccc([N+](=O)[O-])cc2OC)c(O)c1	-4	10	3	84*	3	8
Cn1cnnc1SCC(=O)NC1CCCN(Cc2ccccc2F)C1 (stereo not given)	0	-11	-10	-7	-7	/
O=C(NC1CCCCC1)N1CCNCC1	-2	18	-27	15	-15	/
COc1cccc(OC)c1C(=O)Nc1cc(C)nn1-c1nc2ccccc2[nH]1	51*	-37	50	77*	43	54*	FLuc counter=63*
CCC(C)Sc1cc(-c2nc3ccccn3c2NC2CCCCC2)ccc1OC (stereo not given)	87*	3	126*	69*	32	30
COc1ccc(/C=C2\CN(Cc3ccccc3)C/C(=C\c3ccc(OC)c(O)c3)C2=O)cc1O	21	107*	119*	98*	7	100*	FLuc counter=51*
Cc1ccc(C(=O)N2N=C(c3ccc(Br)cc3)CC2c2ccccc2O)cc1 (stereo not given)	33	-7	112*	75*	55*	2
CC(=O)Nc1sc2c(c1-c1nc3ccccc3s1)CCN(C(C)C)C2	/	/	56	100*	/	69*	FLuc counter=60*
Cc1ccc(C)c(NC(=O)Cn2nnc(-c3ccc(N4CCOCC4)cc3)n2)c1	-2	-23	8	83*	-31	38	FLuc counter=83*
Cc1nc(Nc2cccc(C(F)(F)F)c2)nc2c1C(=O)CC(C)C2 (stereo not given)	0	/	-4	54*	/	12
CC1(C)Cc2c(ccc3ccccc23)C(c2cc3ccccc3oc2=O)=N1	3	38	43	24	44	/
Cc1cc(C)n(CCCN2CCC(C(=O)Nc3cccc(-c4cccc(F)c4)c3)CC2)n1	1	22	1	58*	10	56*	FLuc counter=74*
CCOCCCNC(=S)N1CCN(c2nc(-c3ccccc3)cs2)CC1	-3	-7	1	26	-4	/
